# Active and inactive are the calls of the source. No cut-off for these calls is given here.
# Assays:
# Salmonella typhimurium [1] = assay: Mutagenic activity in Salmonella Typhimurium TA102 preincubated for 20 to 30 mins; type: toxicity, organism-based; details: salmonella enterica subsp. enterica serovar typhimurium
# Mus musculus [2] = assay: Antiinflammatory activity in Swiss albino mouse peritonitis model assessed as reduction in thioglycollate-induced of leukocyte migration at 300 umol/kg, po administered 1 hr before thioglycollate challenge measured after 4 hrs; type: functional, organism-based
# Procedure, shortened: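 Mice dosed at 300 μmol/kg po in arabic gum, then 1 h later given 1 mL 3% thioglycollate ip. Killed at 4 h, peritoneum washed with 1.5 mL cold PBS; exudate cells recovered and total cells counted in Neubauer chamber; exudate >98% neutrophils. Mean ± SEM, at least six animals, ANOVA/Dunnett vs vehicle.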
# Mus musculus [3] = assay: Antiinflammatory activity in Swiss albino mouse assessed as inhibition of capsaicin-induced ear edema at 300 umol/kg, po administered 1 hr before capsaicin challenge measured after 30 mins relative to control; type: functional
# Procedure, shortened: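 Female Swiss mice, 8 weeks old, groups of six; oral dosing at 300 μmol/kg as suspension in arabic gum, vehicle controls 10 mL/kg po; left ear given acetone. Killed 30 min after capsaicin; 7 mm ear punches weighed, edema = treated right minus untreated left ear weight; % inhibition vs vehicle control; mean ± SEM, n = 8, ANOVA/Dunnett.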
# Salmonella typhimurium [4] = assay: Mutagenic activity in Salmonella Typhimurium TA100 preincubated for 20 to 30 mins; type: toxicity, organism-based; details: salmonella enterica subsp. enterica serovar typhimurium
# Blood = assay: Genotoxicity in mouse peripheral blood by micronucleus test; type: toxicity, tissue-based
# [5] = Antiinflammatory activity in knockout-transgenic sickle cell mouse monocytes assessed as inhibition of LPS-induced TNFalpha production at 100 uM administered 30 mins before LPS challenge […]; type: functional, Monocyte
# [6] = Antiinflammatory activity in knockout-transgenic sickle cell mouse monocytes assessed as inhibition of LPS-induced TNFalpha production at 300 uM administered 30 mins before LPS challenge […]; type: functional, Monocyte
# Mus musculus [7] = assay: Antinociceptive activity in Swiss albino mouse assessed as reduction in acetic acid-induced abdominal constrictions at 100 umol/kg, po administered 1 hr before acetic acid challenge measured for 20 mins relative to control; type: functional, Abdomen; design: scale not given: the % may be the effect or the level left
# Procedure, shortened: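 Constrictions counted for 20 min starting 10 min after injection; % inhibition vs vehicle group; mean ± SEM, 10 animals per group, Student's t test.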
# [8] = Antiinflammatory activity in knockout-transgenic sickle cell mouse monocytes assessed as inhibition of LPS-induced TNFalpha production at 1 uM administered 30 mins before LPS challenge […]; type: functional, Monocyte
# [9] = Antiinflammatory activity in knockout-transgenic sickle cell mouse monocytes assessed as TNFalpha level at 300 uM administered 30 mins before LPS challenge measured after […] by ELISA; type: functional, Monocyte
# Procedure, shortened: (§1)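 Blood drawn by intracardiac puncture from anesthetized adult knockout-transgenic sickle cell mice; mononuclear cells isolated on Ficoll, adhered 2 h in DMEM + 10% calf serum (5% CO2, 37 °C), monocyte purity >90% by May-Giemsa. Compounds (100 or 300 μM; dexamethasone 1 μM) added 30 min before LPS 1 μg/mL; supernatant TNFα by ELISA after 20 h. Mean ± SEM, N ≥ 4 experiments.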
# [10] = Antiinflammatory activity in knockout-transgenic sickle cell mouse monocytes assessed as TNFalpha level at 100 uM administered 30 mins before LPS challenge measured after […] by ELISA; type: functional, Monocyte; procedure, shortened: as §1
SMILES,Activity (Salmonella typhimurium [1]),Activity (Mus musculus [2]),inhibition in vivo at 300 µmol/kg (Mus musculus [3]),Activity (Salmonella typhimurium [4]),Activity (Blood),other results
O=C1CCC(N2C(=O)c3ccccc3C2=O)C(=O)N1CO[N+](=O)[O-] (stereo unspecified),Non-toxic,Active,43%,Non-toxic,Non-toxic,
O=C1c2ccccc2C(=O)N1CO[N+](=O)[O-],Non-toxic,Active,43%,Non-toxic,Non-toxic,
O=C1c2ccccc2C(=O)N1c1cccc(CO[N+](=O)[O-])c1,Non-toxic,Active,65%,Non-toxic,Non-toxic,inhibition (INH) [5]: 45%; inhibition (INH) [6]: 91%
O=C1c2ccccc2C(=O)N1c1ccc(CO[N+](=O)[O-])cc1,Non-toxic,Active,43%,Non-toxic,Non-toxic,inhibition (INH) [5]: 67%; inhibition (INH) [6]: 84%; Activity (Mus musculus [7]): 66%
O=C1c2ccccc2C(=O)N1c1ccc(CCO[N+](=O)[O-])cc1,Non-toxic,Active,43%,Non-toxic,Non-toxic,
Cc1c(N(C)CS(=O)(=O)O)c(=O)n(-c2ccccc2)n1C,,,,,,Activity (Mus musculus [7]; Abdomen): inactive
COc1ccc2c(c1)c(CC(=O)O)c(C)n2C(=O)c1ccc(Cl)cc1,,,,,,inhibition (Mus musculus [3]): Active
O=C1c2ccccc2C(=O)N1CCO[N+](=O)[O-],Non-toxic,Active,43%,Non-toxic,Non-toxic,Activity (Mus musculus [7]): 25%
C[C@@H]1C[C@H]2[C@@H]3CCC4=CC(=O)C=C[C@]4(C)[C@@]3(F)[C@@H](O)C[C@]2(C)[C@@]1(O)C(=O)CO [DEXAMETHASONE],,,,,,inhibition (INH) [8]: 83%
NC(=O)NO [HYDROXYUREA],,,,,,Activity [9]: 579.8 pg/mL; Activity [10]: 463.3 pg/mL
